Results from different studies.
Target: Hormonally up-regulated neu tumor-associated kinase (HUNK, Homo sapiens, UniProt P57058)
Residues used in one study (P57058 1-714): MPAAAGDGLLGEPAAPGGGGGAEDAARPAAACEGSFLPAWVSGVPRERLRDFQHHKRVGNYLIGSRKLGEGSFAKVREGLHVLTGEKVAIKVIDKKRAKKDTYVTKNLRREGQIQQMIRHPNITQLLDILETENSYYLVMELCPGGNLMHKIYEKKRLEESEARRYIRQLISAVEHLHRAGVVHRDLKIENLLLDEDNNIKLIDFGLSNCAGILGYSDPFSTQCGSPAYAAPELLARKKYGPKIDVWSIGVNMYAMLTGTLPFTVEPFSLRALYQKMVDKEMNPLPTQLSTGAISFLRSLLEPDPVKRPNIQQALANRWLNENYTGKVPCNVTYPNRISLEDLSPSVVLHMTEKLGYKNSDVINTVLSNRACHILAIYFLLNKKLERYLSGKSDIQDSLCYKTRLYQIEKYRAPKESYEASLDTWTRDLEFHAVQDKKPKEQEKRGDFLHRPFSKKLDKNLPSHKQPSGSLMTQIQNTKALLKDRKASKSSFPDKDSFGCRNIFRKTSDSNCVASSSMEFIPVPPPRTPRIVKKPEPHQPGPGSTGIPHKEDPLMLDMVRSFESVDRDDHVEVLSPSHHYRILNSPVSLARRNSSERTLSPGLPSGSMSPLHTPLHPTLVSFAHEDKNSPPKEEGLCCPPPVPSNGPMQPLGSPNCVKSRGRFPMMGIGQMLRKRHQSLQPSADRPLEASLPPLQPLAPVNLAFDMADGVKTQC

Compound | test | conditions | remaining binding [%]
O=C(c1ccc(Nc2ncc(Cl)c(-c3ccc(Cl)s3)n2)cc1)N1CCC(N2CCCC2)CC1 | binding, competition with immobilised ligand | 1 µM | 100
CC1CCCN1c1nccc(-c2cnn3ncccc23)n1 (stereo not shown) | binding | 1 µM | 100
NS(=O)(=O)c1cc(NC(=O)Cc2ccccc2)ccc1Oc1cccc(Cl)c1 | cell-free assay, competition with immobilised ligand | 1 µM | 84
COc1ncc2cc3ccccc3nc2c1C#N | cell-free assay, competition with immobilised ligand | 5 µM | 100
C=CC(=O)N1CCC(C(=O)NCC(=O)N2CCN(c3nc(-c4cnc(N)nc4C(F)F)nc(N4CCOCC4)n3)CC2)CC1 | binding, competition with immobilised ligand | 1 µM | 79
CC1=C(C#N)[C@@H](c2ccc3[nH]nc(C)c3c2)C(C#N)=C(c2ccc(Cl)cc2)N1 | cell-free assay, competition with immobilised ligand | 1 µM | 81.4
O=C(NCCCN1CCOCC1)c1ccc(Nc2ncc(Cl)c(-c3ccc(Cl)s3)n2)cc1 | binding, competition with immobilised ligand | 1 µM | 100
Cc1cc(C)c(-n2ccn3nc(-c4cccnc4)cc23)cc1NC(=O)c1cc(C#N)cc(S(F)(F)(F)(F)F)c1 | cell-free assay, competition with immobilised ligand | 0.1 µM | 83
FC(F)(F)Oc1cccc(-c2cnc3ccc(-c4ccncc4)nn23)c1 | cell-free assay, competition with immobilised ligand | 5 µM | 96
CN(C)c1ncc(F)c(-c2cnn3ncccc23)n1 | binding | 1 µM | 100
COc1cnc(Nc2cccc(S(N)(=O)=O)c2)nc1N1CCN(c2ccccc2)C(=O)C1 | binding, competition with immobilised ligand | 1 µM | 100
COc1ccnn2ncc(-c3ccnc(N(C)C)n3)c12 | binding | 1 µM | 100
O=C(c1ccc(Nc2nccc(-c3cc4ccccc4s3)n2)cc1)N1CCC(N2CCCC2)CC1 | binding, competition with immobilised ligand | 1 µM | 100
CN(c1ccnc(CNc2nc(Nc3ccc4c(c3)CC(=O)N4)ncc2C(F)(F)F)n1)S(C)(=O)=O | cell-free assay, competition with immobilised ligand | 1 µM | 100
Nc1ncc2c(n1)-c1c([nH]c3ccc(C#CC4CC4)cc13)CCCC2 | binding, competition with immobilised ligand | 1 µM | 97
C[C@@H]1CCN(c2nccc(-c3cnn4ncccc34)n2)C1 | binding | 1 µM | 100
CNC(=O)[C@@H]1CC[C@@H](n2c(-c3ccc4cnccc4c3)nc3ccc(C(=O)NCc4cccc(C(N)=O)c4)cc32)C1 | binding, competition with immobilised ligand | 1 µM | 100
CN(C)c1nccc(-c2cnc3ncccn23)n1 | binding | 1 µM | 83
COc1cc(-c2cn(C3CCc4ccccc4N(CC(F)(F)F)C3=O)nn2)ccc1-n1ccc(C)n1 (stereo not shown) | cell-free assay, competition with immobilised ligand | 1 µM | 100
O=C(Nc1c[nH]nc1C(=O)NC1CCNCC1)c1cc(F)cc(F)c1 | binding, competition with immobilised ligand | 1 µM | 100
N[C@H]1CCN(c2nccc(-c3cnn4ncccc34)n2)C1 | binding | 1 µM | 82
O=C(O)c1cc(-c2ccc(C3CCNCC3)cc2)c2ccc(-c3ccc(C(F)(F)F)cc3)cc2c1 | cell-free assay, competition with immobilised ligand | 1 µM | 100
